Source: ChEMBL document CHEMBL1155063 (Bioorg Med Chem, 2008)
Activity calls are given as the source filed them. The calls are words filed in the database; no cut-off is given here.

Columns and labels:
SK-OV-3 = test: Cytotoxicity against human SKOV3 cells at 10 uM after 48 hrs by MTT assay; assay type: functional; conditions: SK-OV-3, 48 h
In short: (§1)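 Single-dose screen on the NCI 60-cell-line panel, run to the Developmental Therapeutics Program protocol (one-dose mean graph). Each value is the growth percentage of treated cells against untreated control cells.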

PC-3 = test: Cytotoxicity against human PC3 cells at 10 uM after 48 hrs by MTT assay; assay type: functional; conditions: PC-3, 48 h, values are per cent of control; in short: as §1
[1] = Cytotoxicity against human TERT immortalized BJ1 cells at 1 uM after 48 hrs by MTT assay relative to control; assay type: cell-based, BJ
In short: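 hTERT-immortalized BJ1 fibroblasts were grown in DMEM with 10% FCS, 1 mM pyruvate and 4 mM […]. Cells (about 2 × 10^3 per well) were seeded and held 24 h at 37 °C. Compounds were freshly dissolved in DMSO, diluted into medium and left on the cells 48 h. MTT was added for 4 h, then SDS/DMF lysis buffer for 16 h. Absorbance was read at 550 nm and expressed relative to untreated cells (100%).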

SW-620 = test: Cytotoxicity against human SW620 cells at 10 uM after 48 hrs by MTT assay; assay type: functional; conditions: SW-620, 48 h, values are per cent of control
In short: (§2)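 Single-dose screen in the NCI 60-cell-line panel, run according to the Developmental Therapeutics Program protocol (one-dose mean graph). The result is the growth percentage of treated cells relative to untreated control cells.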

[2] = Cell viability of human H1299 cells at 1 uM after 48 hrs by MTT assay relative to control; conditions: NCI-H1299, 48 h
SK-MEL-28 = test: Cytotoxicity against human SK-MEL-28 cells at 10 uM after 48 hrs by MTT assay; assay type: functional; conditions: SK-MEL-28, 48 h, values are per cent of control; in short: as §1
KM12 = test: Cytotoxicity against human KM12 cells at 10 uM after 48 hrs by MTT assay; assay type: functional; conditions: KM12, 48 h; in short: as §1
SF-539 = test: Cytotoxicity against human SF539 cells at 10 uM after 48 hrs by MTT assay; assay type: functional; conditions: SF-539, 48 h, values are per cent of control; in short: as §1
OVCAR-5 = test: Cytotoxicity against human OVCAR5 cells at 10 uM after 48 hrs by MTT assay; assay type: functional; conditions: OVCAR-5, 48 h; in short: as §1
SF-295 = test: Cytotoxicity against human SF295 cells at 10 uM after 48 hrs by MTT assay; assay type: functional; conditions: SF-295, 48 h, values are per cent of control; in short: as §1
NCI-H522 = test: Growth percent of human NCI-H522 cells at 10 uM after 48 hrs by MTT assay; conditions: NCI-H522, 48 h
NCI/ADR-RES = test: Cytotoxicity against human NCI/ADR-RES cells at 10 uM after 48 hrs by MTT assay; assay type: functional; in short: as §1
A498 = test: Cytotoxicity against human A498 cells at 10 uM after 48 hrs by MTT assay; assay type: functional; conditions: A498, 48 h; in short: as §1
HOP-62 = test: Cytotoxicity against human HOP62 cells at 10 uM after 48 hrs by MTT assay; assay type: functional; conditions: HOP-62, 48 h; in short: as §1
LOX IMVI = test: Cytotoxicity against human LOXIMVI cells at 10 uM after 48 hrs by MTT assay; assay type: functional; conditions: values are per cent of control; in short: as §1
[3] = Cytotoxicity against human H1299 cells at 100 uM after 48 hrs by MTT assay realtive to control; assay type: functional; conditions: NCI-H1299, 48 h
In short: (§3)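 H1299 non-small-cell lung cells were kept in RPMI 1640 with 10% FBS and penicillin/streptomycin at 37 °C under 5% CO2. About 2 × 10^3 cells per well were pre-incubated for 24 h. Compound was added from freshly made DMSO solution diluted in complete medium and left for 48 h. MTT was then added for 4 h at 37 °C, followed by 20% SDS/50% DMF lysis buffer for 16 h at 37 °C, and absorbance read at 550 nm.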

SN12C = test: Cytotoxicity against human SN12C cells at 10 uM after 48 hrs by MTT assay; assay type: functional; in short: as §1
HCC 2998 = test: Growth percent of human HCC2998 cells at 10 uM after 48 hrs by MTT assay; conditions: HCC 2998, 48 h
SK-MEL-5 = test: Cytotoxicity against human SK-MEL-5 cells at 10 uM after 48 hrs by MTT assay; assay type: functional; conditions: SK-MEL-5, 48 h, values are per cent of control; in short: as §1
MDA-MB-231 = test: Cytotoxicity against human MDA-MB-231/ATCC cells at 10 uM after 48 hrs by MTT assay; assay type: functional; conditions: MDA-MB-231, 48 h; in short: as §1
[4] = molecular target: T1, Telomerase reverse transcriptase (Homo sapiens, UniProt O14746); test: Inhibition of telomerase in human H1299 cells at 1 to 20 uM by TRAP assay; assay type: cell-based
T1 sequence (O14746 whole entry): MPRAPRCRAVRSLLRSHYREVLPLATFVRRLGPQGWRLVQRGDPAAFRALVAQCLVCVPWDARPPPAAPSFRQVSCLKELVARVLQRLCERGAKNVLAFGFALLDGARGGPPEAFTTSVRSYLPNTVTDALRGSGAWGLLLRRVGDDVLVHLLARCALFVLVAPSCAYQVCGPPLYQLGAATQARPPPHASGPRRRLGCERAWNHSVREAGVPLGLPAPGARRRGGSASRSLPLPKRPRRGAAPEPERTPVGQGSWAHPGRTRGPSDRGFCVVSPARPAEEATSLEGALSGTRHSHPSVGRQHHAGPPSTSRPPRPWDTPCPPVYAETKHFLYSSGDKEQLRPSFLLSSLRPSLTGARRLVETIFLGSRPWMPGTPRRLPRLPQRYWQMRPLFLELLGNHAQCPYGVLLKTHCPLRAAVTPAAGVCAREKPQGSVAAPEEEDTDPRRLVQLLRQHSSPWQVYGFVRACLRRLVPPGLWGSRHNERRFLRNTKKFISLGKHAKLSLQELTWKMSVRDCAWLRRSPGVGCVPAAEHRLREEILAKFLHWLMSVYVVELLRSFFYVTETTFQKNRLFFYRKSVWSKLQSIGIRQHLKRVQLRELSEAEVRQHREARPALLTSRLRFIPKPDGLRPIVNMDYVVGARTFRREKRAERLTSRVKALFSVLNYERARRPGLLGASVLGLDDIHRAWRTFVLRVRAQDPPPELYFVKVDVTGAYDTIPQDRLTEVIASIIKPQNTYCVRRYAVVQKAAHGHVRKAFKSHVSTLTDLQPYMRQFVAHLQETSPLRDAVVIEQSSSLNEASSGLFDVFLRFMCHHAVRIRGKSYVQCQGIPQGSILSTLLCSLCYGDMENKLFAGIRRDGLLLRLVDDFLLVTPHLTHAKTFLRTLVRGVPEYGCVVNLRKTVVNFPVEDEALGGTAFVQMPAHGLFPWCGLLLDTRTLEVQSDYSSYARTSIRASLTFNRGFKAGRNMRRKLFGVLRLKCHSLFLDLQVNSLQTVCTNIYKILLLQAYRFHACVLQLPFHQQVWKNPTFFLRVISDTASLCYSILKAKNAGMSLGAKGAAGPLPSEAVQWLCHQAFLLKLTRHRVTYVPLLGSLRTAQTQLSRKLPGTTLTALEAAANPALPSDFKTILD
In short: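 Modified TRAP assay using 2 µg total lysate from H1299 lung cancer cells as the telomerase source. Compounds were tested at 1, 5, 10 and 20 µM. Products were resolved on 10% polyacrylamide gels and stained with SYBR Green. A Taq-polymerase internal control was included, along with positive and negative controls.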

DU-145 = test: Cytotoxicity against human DU145 cells at 10 uM after 48 hrs by MTT assay; assay type: functional; conditions: DU-145, 48 h, values are per cent of control; in short: as §1
[5] = molecular target: T1, Telomerase reverse transcriptase; test: Effect on human TERT expressed in H1299 cells at 1 uM after 24 hrs by SEAP assay relative to control
HCT-15 = test: Growth percent of human HCT15 cells at 10 uM after 48 hrs by MTT assay; conditions: HCT-15, 48 h
ACHN = test: Cytotoxicity against human ACHN cells at 10 uM after 48 hrs by MTT assay; assay type: functional; in short: as §1
HCT-29 = test: Growth percent of human HCT29 cells at 10 uM after 48 hrs by MTT assay; conditions: HCT-29, 48 h
BT-549 = test: Cytotoxicity against human BT549 cells at 10 uM after 48 hrs by MTT assay; assay type: functional; conditions: BT-549, 48 h; in short: as §1
[6] = molecular target: T1, Telomerase reverse transcriptase; test: Effect on human TERT expressed in BJ1 cells at 10 uM after 24 hrs by SEAP assay relative to control; conditions: BJ
M14 = test: Cytotoxicity against human M14 cells at 10 uM after 48 hrs by MTT assay; assay type: functional; conditions: M14, 48 h, values are per cent of control; in short: as §1
SNB-19 = test: Cytotoxicity against human SNB19 cells at 10 uM after 48 hrs by MTT assay; assay type: functional; conditions: SNB-19, 48 h, values are per cent of control; in short: as §1
U-251 = test: Cytotoxicity against human U251 cells at 10 uM after 48 hrs by MTT assay; assay type: functional; conditions: U-251, 48 h, values are per cent of control; in short: as §2
[7] = Cytotoxicity against human H1299 cells at 10 uM after 48 hrs by MTT assay realtive to control; assay type: functional; conditions: NCI-H1299, 48 h; in short: as §3

Molecule O=C(CCN1CCCC1)Nc1ccc2c(c1)C(=O)c1cc(NC(=O)CCN3CCCC3)ccc1C2=O has a growth percent at 10 µM (SK-OV-3) of 27.1%, a growth, % of control at 10 µM (PC-3) of 21.7% and a viability at 48 h, 1 µM [1] of 82%. For the same molecule, the growth, % of control at 10 µM (SW-620) was 20%, the cell viability at 1 µM [2] was 87% and the growth, % of control at 10 µM (SK-MEL-28) was 15%. For the same molecule, the growth percent at 10 µM (KM12) was 32.5%, the growth, % of control at 10 µM (SF-539) was 33.8% and the growth percent at 10 µM (OVCAR-5) was 18.8%. For the same molecule, the growth, % of control at 10 µM (SF-295) was 48.6%, the growth percent at 10 µM (NCI-H522) was 29.2% and the growth percent at 10 µM (NCI/ADR-RES) was 80.6%. It also gave a growth percent at 10 µM (A498) of -0.91%, a growth percent at 10 µM (HOP-62) of 18.8% and a growth, % of control at 10 µM (LOX IMVI) of 30.7%. The viability at 100 µM [3] was 12%, the growth percent at 10 µM (SN12C) was 6.68% and the growth percent at 10 µM (HCC 2998) was 20%. The growth, % of control at 10 µM (SK-MEL-5) was 56.9%, the growth percent at 10 µM (MDA-MB-231) was 30.5% and the Activity [4] was “Active”. The growth, % of control at 10 µM (DU-145) was 29.5%, the residual activity [5] was 73% and the growth percent at 10 µM (HCT-15) was 56.1%. For the same molecule, the growth percent at 10 µM (ACHN) was 29.6%, the growth percent at 10 µM (HCT-29) was 19.5% and the growth percent at 10 µM (BT-549) was 76.9%. The residual activity [6] was 67%, the growth, % of control at 10 µM (M14) was 53.9% and the growth, % of control at 10 µM (SNB-19) was 67%. For the same molecule, the growth, % of control at 10 µM (U-251) was 18.2% and the viability at 10 µM [7] was 54%.
